The record followed here is ChEMBL document CHEMBL4725282, “Discovery of a Conformationally Constrained Oxazolidinone with Improved Safety and Efficacy Profiles for the Treatment of Multidrug-Resistant Tuberculosis” (J Med Chem, 2020).

≈ marks a conversion by molar mass, not a printed value. Where only a bound is given, the exact number is not on record here.

For series [1], the system named is Mycobacterium tuberculosis. Put plainly: Antitubercular activity against Mycobacterium tuberculosis H37Rv incubated for 7 days by microplate alamar blue assay. The format is functional. The conditions noted are these: 168 h, time 7 day. In short, it runs like this: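 MIC determined by microplate alamar blue assay (MABA) following a published protocol.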
A general note: Resazurin is reduced to fluorescent resorufin, in cell work by metabolically active cells.

Series [2] can be described thus: Inhibition of mitochondrial protein synthesis in rat H9c2 cells measured after 5 days by ELISA. The format is cell-based. The conditions noted are these: H9c2, 120 h. In a few lines: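 H9C2 cells in DMEM with 10% FBS, seeded 1500/well. After 18 h, compound added at final 0.03–200 μM (3-fold series), then 5 days at 37 °C, 5% CO2; 0.5% DMSO negative control. MPS inhibition read by MitoBiogenesis In-Cell ELISA; IC50 calculated.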
In general terms: An ELISA detects its analyte on a solid surface through an enzyme-linked reagent.

Series [3] can be described thus: Stability in CD-1 mouse liver microsome at 1 uM measured after 30 mins in absence of NADPH by LC-MS/MS analysis. The series is classed as ADME. The conditions noted are these: microsomes, 0.5 h. In short, it runs like this: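 Liver microsomes (male CD-1 mouse or pooled human), 1 mg/mL protein, compound 1 µM, 37°C with shaking. Started with 1 mM NADPH or run without cofactor. Quenched with ice-cold ACN/MeOH containing internal standard. Parent quantified by LC-MS/MS; 30 min concentration normalised to time zero.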

A short description of series [4]: Tmax in Balb/c mouse at 25 mg/kg, po by LC-MS/MS analysis. The conditions noted are these: in vivo. The format is ADME, organism-based. In a few lines: (§1)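 Female BALB/c mice, 20-25 g, five per route. Dosed 25 mg/kg p.o. in 0.5% carboxymethyl cellulose or 2.5 mg/kg i.v. in 10% DMSO/saline. Blood sampled 5 min-72 h (p.o.) or 2 min-48 h (i.v.), quantified by LC/MS/MS with ESI+. Parameters by non-compartmental analysis; F = (AUCpo×dose_iv)/(AUCiv×dose_po)×100%.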

A short description of series [5]: AUC (0 to infinity) in Balb/c mouse at 25 mg/kg, po by LC-MS/MS analysis. The format is ADME, organism-based. Details: route oral, time infinity, dose 25 mg/kg; call rule not given here. The conditions noted are these: in vivo. In short, it runs like this:
(§2)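 Female BALB/c mice (20–25 g), five per route. Oral dose 25 mg/kg in 0.5% carboxymethyl cellulose; i.v. dose 2.5 mg/kg in 10% DMSO/physiological saline. Blood sampled 5 min–72 h after p.o. and 2 min–48 h after i.v. Analyte quantified by LC/MS/MS (ESI positive, C18, isocratic methanol/water). Parameters from non-compartmental analysis.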

Series [6] is described as follows: MRT (0 to t) in Balb/c mouse at 25 mg/kg, po by LC-MS/MS analysis. The series is classed as ADME, organism-based. The conditions noted are these: in vivo. In a few lines: as §2
Series [7] in a line: MRT (0 to infinity) in Balb/c mouse at 25 mg/kg, po by LC-MS/MS analysis. The series is classed as ADME, organism-based. The conditions noted are these: in vivo. In a few lines: as §2
Series [8] is described as follows: Terminal half life in Balb/c mouse at 2.5 mg/kg, iv by LC-MS/MS analysis. The conditions noted are these: in vivo, read-out: beta t1/2 (converted). The series is classed as ADME, organism-based. In a few lines:
as §1

Series [9] is described as follows: AUC (0 to infinity) in Balb/c mouse at 2.5 mg/kg, iv by LC-MS/MS analysis. The series is classed as ADME, organism-based. Details: time infinity, route intravenous, dose 2.5 mg/kg. The conditions noted are these: in vivo. In short, it runs like this: as §2
A short description of series [10]: MRT (0 to infinity) in Balb/c mouse at 2.5 mg/kg, iv by LC-MS/MS analysis. The conditions noted are these: in vivo. The series is classed as ADME, organism-based. In a few lines: as §2
Another series deals with HepG2. Put plainly: Cytotoxicity against human HepG2 cells assessed as reduction in cell viability measured after 48 hrs by MTT assay. The series is classed as cell-based. The conditions noted are these: HepG2, 48 h. In short, it runs like this: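 Cytotoxicity on Vero or HepG2 cells by MTT assay, run as previously reported.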
On the technique in general: Tetrazolium dyes change colour on reduction, which living cells bring about.

The nature of series [11]: Toxicity in CD-1 mouse assessed as increase in bone marrow micronucleus formation up to 2000 mg/kg, po administered daily via gavage for 2 days measured measured 18 to 24 hrs post last dose by microscopic analysis. The series is classed as organism-based. The conditions noted are these: in vivo, 48 h, time 2 day. In short, it runs like this:
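Male CD-1 (ICR) mice, 28.3-33.3 g, 3 per group. Oral gavage on 2 consecutive days, 24 h apart, at 100-2000 mg/kg; 500, 1000 and 2000 mg/kg analysed. Bone marrow harvested 18-24 h after last dose and scored microscopically for micronucleus frequency and PCE/total erythrocytes.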

Series [12] can be described thus: Mutagenicity in Salmonella typhimurium TA100 up to 1000 ug measured after 48 to 72 hrs in presence of S9 fraction by Ames test. The format is toxicity, subcellular. The conditions noted are these: salmonella enterica subsp. enterica serovar typhimurium, dose <=1000 µg, time 48-72 hrs. In a few lines: (§3)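 Mini-Ames, plate incorporation in 6-well format. Bacteria, compound (DMSO vehicle, top 1000 µg/well), and 10% S9 mix or PBS were mixed into molten agar at 45°C and poured over minimal agar, then incubated 37°C for 48-72 h. Revertants were counted manually and the background lawn inspected. A result is positive at ≥2-fold the mean vehicle revertants with a dose-related increase.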

Series [13] is described as follows: Mutagenicity in Salmonella typhimurium TA98 up to 1000 ug measured after 48 to 72 hrs in absence of S9 fraction by Ames test. The conditions noted are these: salmonella enterica subsp. enterica serovar typhimurium, dose <=1000 µg, time 48-72 hrs. The format is toxicity. In short, it runs like this:
as §3

Series [14] can be described thus: Mutagenicity in Salmonella typhimurium TA98 up to 1000 ug measured after 48 to 72 hrs in presence of S9 fraction by Ames test. The format is toxicity, subcellular. The conditions noted are these: salmonella enterica subsp. enterica serovar typhimurium, dose <=1000 µg, time 48-72 hrs. In short, it runs like this: as §3
The nature of series [15]: Inhibition of human Nav1.5 expressed in CHO cells at -80 mV holding potential by whole-cell patch-clamp method. The series is classed as cell-based. In short, it runs like this: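 CHO cells expressing Nav1.5, whole-cell patch clamp. Extracellular saline with 132 mM NaCl, 10 mM HEPES, pH 7.35; KCl/EGTA/MgATP pipette solution. Holding potential -80 mV, 20 ms step to -10 mV. Final compound concentrations 0.3–30 μM, diluted from DMSO stocks.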

Series [16] can be described thus: Half life in cynomolgus monkey hepatocytes at 2 uM by LC-MS/MS analysis. The series is classed as ADME, cell-based, Macaca fascicularis, Hepatocyte. In short, it runs like this: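 Hepatocytes (male CD-1 mouse, male SD rat, male beagle dog, male cynomolgus monkey, pooled human), final 1 μM compound and 1 million cells/mL, made by mixing 2 μM compound with 2 million cells/mL. Incubated at 37 °C in a CO2 incubator; sampled at 0, 15, 30, 60, 90 and 120 min. Quenched with methanol/ACN containing 0.1% formic acid. Parent remaining measured by LC-MS/MS.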

Series [17] in a line: Toxicity in female Sprague-Dawley rat assessed as ophthalmic changes at 50 to 450 mg/kg/day, po administered for 4 weeks followed by 2 week recovery period. The conditions noted are these: in vivo, 1008 h, dose 50-450 mg/kg/day, time 6 weeks. The series is classed as organism-based. In short, it runs like this:
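SD rats, 6-7 weeks old (96 in total), split into vehicle, 50, 150 and 450 mg/kg/day groups of 12 females and 12 males each, given oral doses once daily for 4 weeks, then 2 weeks of recovery. Mortality, body weight, food intake, eyes, urine and neuropsychic signs were observed. Organ and bone marrow histopathology was done on 8 rats per sex per group after the last dose and on the remaining 4 per sex after 14 days of recovery.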

The nature of series [18]: Toxicity in male Sprague-Dawley rat assessed as change in mean corpuscular volume at 150 mg/kg/day, po administered for 4 weeks followed by 2 week recovery period (Rvb =57.5 +/- 2.0 fL). The series is classed as organism-based. The conditions noted are these: in vivo, 672 h.
A short description of series [19]: Toxicity in female Sprague-Dawley rat assessed as change in hemoglobin count at 150 mg/kg/day, po administered for 4 weeks followed by 2 week recovery period (Rvb =136 +/- 7 g/L). The series is classed as organism-based. The conditions noted are these: in vivo, 672 h.

In the case of `CC(=O)NC[C@@H]1OC(=O)N2c3cc(F)c(N4CC[S+]([O-])CC4)cc3OC[C@@H]12`, the MIC (commonly the lowest concentration that inhibits growth of the organism) in [1] (Mycobacterium tuberculosis, H37Rv, read-out: MIC) was determined as 0.44 µg/mL (≈ 1.11 µM). Also, the 50% inhibitory concentration (IC50) (commonly the concentration at which inhibition is half-maximal) was 60.6 µM in series [2], above 64 µg/mL in the series with HepG2 and above 30 µM in [15]. Moreover, in series [3], the Stabilty entry is recorded as “Stable”. Also, the Tmax (in general, the time at which the peak concentration occurs) in series [4] is 0.5 h. For the same molecule, the area under the curve AUC(0-inf) – broadly, the area under the concentration-time curve extrapolated to infinity – in [5] worked out at 9020 ng·h/mL; in [9], 592 ng·h/mL. For the same molecule, the MRT last (usually a mean duration of stay, worked out from the concentration-time curve) in series [6] was 9.83 h. The mean residence time (MRT inf) (usually the average time that molecules of a dose stay in the body) came to 10.8 h in series [7] and 6.22 h in [10]. For the same molecule, the half-life in series [8] is 3.81 h. The Activity entry in series [11], in series [12], in series [13] and in series [14] was “Non-Toxic” in each case.
Regarding `CC(=O)NC[C@@H]1OC(=O)N2c3cc(F)c(N4CCSCC4)cc3OC[C@@H]12`, the MIC in series [1] was found to be 0.03 µg/mL (≈ 0.0787 µM). Moreover, the IC50 in series [2] was above 100 µM; with HepG2, above 64 µg/mL; in series [15] it was above 30 µM. In addition, the Stabilty result in series [3] is “Stable”. For the same molecule, the half-life at 2 µM in [16] worked out at 5.25 h. Moreover, the Tmax in series [4] was determined as 0.25 h. The AUC(0-inf) in [5] turned out to be 7620 ng·h/mL; in series [9], 1190 ng·h/mL. In addition, the MRT last in series [6] was determined as 7.59 h. In addition, the MRT inf amounted to 15.2 h in [7] and 0.691 h in series [10]. Besides, the half-life in [8] was 0.923 h. In addition, the Activity entry is “Non-Toxic” in series [11]; “Non-Toxic” in series [12]; “Non-Toxic” in series [13]; “Non-Toxic” in series [14]; “Non-Toxic” in series [17]; 58.5 fL in [18]. The Activity in series [19] turned out to be 124 g/L.
